Results reported in ChEMBL document CHEMBL4689842, “EUbOPEN Chemogenomics Library wave 1” (2021).
“And” between values parts separate entries of the source, which are not always exact repeats. Equal values may be shown once.

Tested on: U2OS
Assay: Multiplex assay against U2OS
Assay type: toxicity, cell-based
Conditions: human
How it was run: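 Imaging took place on a CQ1 microscope at 37°C and 5% CO2 once compound had been added to live cells stained at seeding with Hoechst33342, BioTracker Green Microtubule Cytoskeleton Dye, MitoTracker Red and Annexin V Alexa Fluor 680. CellPathfinder machine-learning gating classed cells as Hoechst high-intensity objects or normal cells, classed normal cells as having healthy, pyknosed or fragmented nuclei, and classed pyknosed cells as mitotic or apoptotic. Tubulin, mitochondrial-mass and membrane-permeability phenotypes are per cents of the healthy-nucleus cells.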

[1] = 12 h, 1 µM, compound concentration 1 uM, replicate 1
[2] = 12 h, 1 µM, compound concentration 1 uM, replicate 2
[3] = 12 h, 10 µM, compound concentration 10 uM, replicate 1
[4] = 12 h, 10 µM, compound concentration 10 uM, replicate 2
[5] = 24 h, 1 µM, compound concentration 1 uM, replicate 1
[6] = 24 h, 1 µM, compound concentration 1 uM, replicate 2
[7] = 24 h, 10 µM, compound concentration 10 uM, replicate 1
[8] = 24 h, 10 µM, compound concentration 10 uM, replicate 2
[9] = 48 h, 1 µM, compound concentration 1 uM, replicate 1
[10] = 48 h, 1 µM, compound concentration 1 uM, replicate 2
[11] = 48 h, 10 µM, compound concentration 10 uM, replicate 1
[12] = 48 h, 10 µM, compound concentration 10 uM, replicate 2

Compound: CCc1nn(CCCN2CCN(c3cccc(Cl)c3)CC2)c(=O)n1CCOc1ccccc1.Cl [NEFAZODONE HYDROCHLORIDE]
- Population Apoptotic (%) [1]: 42%
- Population Fragmented Nuclei (%) [1]: 11%
- Population Healthy Nuclei (%) [1]: 67%
- Population Hoechst High Intensity Objects (%) [1]: 9%
- Population Membrane Permeable-Phenotype (%) [1]: 1%
- Population Mitochondria Different-Phenotype (%) [1]: 27%
- Population Mitotic Cells (%) [1]: 57%
- Population Normal (%) [1]: 90%
- Population Pyknosed Nuclei (%) [1]: 20%
- Population Tubulin-Different-Phenotype (%) [1]: 28%
- Population Apoptotic (%) [2]: 0%
- Population Fragmented Nuclei (%) [2]: 8%
- Population Healthy Nuclei (%) [2]: 89%
- Population Hoechst High Intensity Objects (%) [2]: 6%
- Population Membrane Permeable-Phenotype (%) [2]: 3%
- Population Mitochondria Different-Phenotype (%) [2]: 9%
- Population Mitotic Cells (%) [2]: 100%
- Population Normal (%) [2]: 93%
- Population Pyknosed Nuclei (%) [2]: 1%
- Population Tubulin-Different-Phenotype (%) [2]: 29%
- Total Cell Count [2]: 68
- Population Apoptotic (%) [3]: 71%
- Population Fragmented Nuclei (%) [3]: 13%
- Population Healthy Nuclei (%) [3]: 55%
- Population Hoechst High Intensity Objects (%) [3]: 5%
- Population Membrane Permeable-Phenotype (%) [3]: 56%
- Population Mitochondria Different-Phenotype (%) [3]: 100%
- Population Mitotic Cells (%) [3]: 28%
- Population Normal (%) [3]: 94%
- Population Pyknosed Nuclei (%) [3]: 31%
- Population Tubulin-Different-Phenotype (%) [3]: 100%
- Total Cell Count [3]: 150
- Population Apoptotic (%) [4]: 69%
- Population Fragmented Nuclei (%) [4]: 9%
- Population Healthy Nuclei (%) [4]: 69%
- Population Hoechst High Intensity Objects (%) [4]: 3%
- Population Membrane Permeable-Phenotype (%) [4]: 60%
- Population Mitochondria Different-Phenotype (%) [4]: 97%
- Population Mitotic Cells (%) [4]: 30%
- Population Normal (%) [4]: 96%
- Population Pyknosed Nuclei (%) [4]: 20%
- Population Tubulin-Different-Phenotype (%) [4]: 97%
- Total Cell Count [4]: 61
- Population Apoptotic (%) [5]: 32%
- Population Fragmented Nuclei (%) [5]: 10%
- Population Healthy Nuclei (%) [5]: 73%
- Population Hoechst High Intensity Objects (%) [5]: 6%
- Population Membrane Permeable-Phenotype (%) [5]: 3%
- Population Mitochondria Different-Phenotype (%) [5]: 21%
- Population Mitotic Cells (%) [5]: 68%
- Population Normal (%) [5]: 93%
- Population Pyknosed Nuclei (%) [5]: 15%
- Population Tubulin-Different-Phenotype (%) [5]: 22%
- Population Apoptotic (%) [6]: 50%
- Population Fragmented Nuclei (%) [6]: 8%
- Population Healthy Nuclei (%) [6]: 85%
- Population Hoechst High Intensity Objects (%) [6]: 2%
- Population Membrane Permeable-Phenotype (%) [6]: 1%
- Population Mitochondria Different-Phenotype (%) [6]: 15%
- Population Mitotic Cells (%) [6]: 50%
- Population Normal (%) [6]: 97%
- Population Pyknosed Nuclei (%) [6]: 5%
- Population Tubulin-Different-Phenotype (%) [6]: 33%
- Total Cell Count [6]: 71
- Population Apoptotic (%) [7]: 82%
- Population Fragmented Nuclei (%) [7]: 17%
- Population Healthy Nuclei (%) [7]: 49%
- Population Hoechst High Intensity Objects (%) [7]: 7%
- Population Membrane Permeable-Phenotype (%) [7]: 72%
- Population Mitochondria Different-Phenotype (%) [7]: 98%
- Population Mitotic Cells (%) [7]: 17%
- Population Normal (%) [7]: 92%
- Population Pyknosed Nuclei (%) [7]: 33%
- Population Tubulin-Different-Phenotype (%) [7]: 100%
- Total Cell Count [7]: 172
- Population Apoptotic (%) [8]: 80%
- Population Fragmented Nuclei (%) [8]: 22%
- Population Healthy Nuclei (%) [8]: 56%
- Population Hoechst High Intensity Objects (%) [8]: 1%
- Population Membrane Permeable-Phenotype (%) [8]: 80%
- Population Mitochondria Different-Phenotype (%) [8]: 100%
- Population Mitotic Cells (%) [8]: 20%
- Population Normal (%) [8]: 98%
- Population Pyknosed Nuclei (%) [8]: 20%
- Total Cell Count [8]: 72
- Population Apoptotic (%) [9]: 46%
- Population Fragmented Nuclei (%) [9]: 9%
- Population Healthy Nuclei (%) [9]: 73%
- Population Hoechst High Intensity Objects (%) [9]: 5%
- Population Membrane Permeable-Phenotype (%) [9]: 3%
- Population Mitochondria Different-Phenotype (%) [9]: 15%
- Population Mitotic Cells (%) [9]: 53%
- Population Normal (%) [9]: 94%
- Population Pyknosed Nuclei (%) [9]: 16%
- Population Tubulin-Different-Phenotype (%) [9]: 14%
- Population Apoptotic (%) [10]: 16%
- Population Fragmented Nuclei (%) [10]: 5%
- Population Healthy Nuclei (%) [10]: 88%
- Population Hoechst High Intensity Objects (%) [10]: 1%
- Population Membrane Permeable-Phenotype (%) [10]: 2%
- Population Mitochondria Different-Phenotype (%) [10]: 18%
- Population Mitotic Cells (%) [10]: 83%
- Population Normal (%) [10]: 98%
- Population Pyknosed Nuclei (%) [10]: 5%
- Population Tubulin-Different-Phenotype (%) [10]: 46%
- Total Cell Count [10]: 67
- Population Apoptotic (%) [11]: 82%
- Population Fragmented Nuclei (%) [11]: 24%
- Population Healthy Nuclei (%) [11]: 41%
- Population Membrane Permeable-Phenotype (%) [11]: 83%
- Population Mitochondria Different-Phenotype (%) [11]: 97%
- Population Mitotic Cells (%) [11]: 17%
- Population Pyknosed Nuclei (%) [11]: 34%
- Total Cell Count [11]: 246
- Population Apoptotic (%) [12]: 66%
- Population Fragmented Nuclei (%) [12]: 14%
- Population Healthy Nuclei (%) [12]: 43%
- Population Hoechst High Intensity Objects (%) [12]: 8%
- Population Membrane Permeable-Phenotype (%) [12]: 85%
- Population Mitochondria Different-Phenotype (%) [12]: 100%
- Population Mitotic Cells (%) [12]: 33%
- Population Normal (%) [12]: 91%
- Population Pyknosed Nuclei (%) [12]: 42%
- Population Tubulin-Different-Phenotype (%) [12]: 100%
- Total Cell Count [12]: 110

Compound: C[C@]1(O)C[C@@H](c2nc(-c3ccc4ccc(-c5ccccc5)nc4c3)c3c(N)nccn32)C1 [LINSITINIB]
- Population Apoptotic (%) [1]: 57% and 35%
- Population Fragmented Nuclei (%) [1]: 10% and 3%
- Population Healthy Nuclei (%) [1]: 79% and 85%
- Population Hoechst High Intensity Objects (%) [1]: 2% and 4%
- Population Mitochondria Different-Phenotype (%) [1]: 17% and 28%
- Population Mitotic Cells (%) [1]: 42% and 64%
- Population Normal (%) [1]: 97% and 95%
- Population Pyknosed Nuclei (%) [1]: 9% and 11%
- Population Tubulin-Different-Phenotype (%) [1]: 50%
- Total Cell Count [1]: 132 and 196
- Population Apoptotic (%) [2]: 50% and 33%
- Population Fragmented Nuclei (%) [2]: 13% and 5%
- Population Healthy Nuclei (%) [2]: 81% and 89%
- Population Hoechst High Intensity Objects (%) [2]: 8% and 19%
- Population Membrane Permeable-Phenotype (%) [2]: 39% and 16%
- Population Mitochondria Different-Phenotype (%) [2]: 16% and 25%
- Population Mitotic Cells (%) [2]: 50% and 66%
- Population Normal (%) [2]: 91% and 80%
- Population Pyknosed Nuclei (%) [2]: 5% and 4%
- Population Tubulin-Different-Phenotype (%) [2]: 45% and 28%
- Total Cell Count [2]: 83 and 65
- Population Apoptotic (%) [5]: 48% and 53%
- Population Fragmented Nuclei (%) [5]: 4%
- Population Healthy Nuclei (%) [5]: 76% and 87%
- Population Membrane Permeable-Phenotype (%) [5]: 23% and 8%
- Population Mitochondria Different-Phenotype (%) [5]: 20% and 22%
- Population Mitotic Cells (%) [5]: 51% and 46%
- Population Normal (%) [5]: 94% and 98%
- Population Pyknosed Nuclei (%) [5]: 11% and 8%
- Population Tubulin-Different-Phenotype (%) [5]: 41% and 33%
- Total Cell Count [5]: 180 and 194
- Population Fragmented Nuclei (%) [6]: 12% and 8%
- Population Healthy Nuclei (%) [6]: 79% and 84%
- Population Membrane Permeable-Phenotype (%) [6]: 27% and 13%
- Population Mitochondria Different-Phenotype (%) [6]: 19% and 28%
- Population Mitotic Cells (%) [6]: 60% and 100%
- Population Normal (%) [6]: 95% and 86%
- Population Pyknosed Nuclei (%) [6]: 7%
- Population Tubulin-Different-Phenotype (%) [6]: 28% and 38%
- Total Cell Count [6]: 114 and 78
